What was measured:
NCI-H460 = test: Cytotoxicity against human H460 cells assessed as growth inhibition after 72 hrs by MTT assay; format: functional, cell-based; conditions: NCI-H460, 72 h
Method in brief: (§1)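 Cells grown in MEM with 10% FBS. About 4×10^3 cells/well were pre-incubated for 24 h at 37 °C in 5% CO₂, then exposed to compound at the indicated final concentrations for 72 h. MTT was added to 5 µg/mL final for 4 h at 37 °C. IC50 is the mean of three determinations.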

NCI-H1975 = test: Cytotoxicity against human NCI-H1975 cells assessed as growth inhibition after 72 hrs by MTT assay; format: functional, cell-based; conditions: NCI-H1975, 72 h
Method in brief: as §1, with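 “°C. Formazan was dissolved in DMSO and read at 492 nm, with 630 nm as reference.” for “°C.”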

MDA-MB-231 = test: Cytotoxicity against human MDA-MB-231 cells assessed as growth inhibition after 72 hrs by MTT assay; format: functional, cell-based; conditions: MDA-MB-231, 72 h
Method in brief: as §1, with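 “°C. Formazan was dissolved in DMSO and read at 492 nm, with 630 nm as reference.” for “°C.”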

HT-29 = test: Cytotoxicity against human HT-29 cells assessed as growth inhibition after 72 hrs by MTT assay; format: functional, cell-based; conditions: HT-29, 72 h
Method in brief: as §1, with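 “°C. Formazan was dissolved in DMSO and read at 492 nm, with 630 nm as reference.” for “°C.”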

[1] = Cytotoxicity against human U87MG cells assessed as growth inhibition after 72 hrs by MTT assay; format: functional, cell-based, U-87MG ATCC; conditions: U-87 MG
Method in brief: as §1, with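 “°C. Formazan was dissolved in DMSO and read at 492 nm, with 630 nm as reference.” for “°C.”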

C(=N\Nc1nc(N2CCOCC2)c2sccc2n1)/c1cn(Cc2ccccc2)c2ccccc12
IC50 (NCI-H460; read-out: IC50): 1.41 µM
IC50 (NCI-H460; read-out: pIC50 (converted)): 1.41 µM
IC50 (NCI-H1975): 42.7 µM
IC50 (MDA-MB-231): 12.4 µM
IC50 (HT-29): 4.7 µM
IC50 [1]: > 100 µM

C(=N\Nc1nc(N2CCOCC2)c2sccc2n1)/c1nc2ccccc2n1Cc1ccccc1
IC50 (NCI-H460; read-out: IC50): 25.6 µM
IC50 (NCI-H460; read-out: pIC50 (converted)): 25.7 µM
IC50 (MDA-MB-231): 21.3 µM
IC50 (HT-29): 1.08 µM

Clc1cccc(Cn2c(/C=N/Nc3nc(N4CCOCC4)c4sccc4n3)nc3ccccc32)c1Cl
IC50 (NCI-H460; read-out: IC50): 37.1 µM
IC50 (NCI-H460; read-out: pIC50 (converted)): 37.2 µM
IC50 (MDA-MB-231): > 100 µM
IC50 (HT-29): 6.46 µM

Clc1ccc(Cn2c(/C=N/Nc3nc(N4CCOCC4)c4sccc4n3)nc3ccccc32)cc1
IC50 (NCI-H460; read-out: IC50): 2.6 µM
IC50 (NCI-H460; read-out: pIC50 (converted)): 2.63 µM
IC50 (MDA-MB-231): 13.9 µM
IC50 (HT-29): 0.77 µM
IC50 [1]: 13.4 µM

FC(F)(F)c1cccc(Cn2cc(/C=N/Nc3nc(N4CCOCC4)c4sccc4n3)c3ccccc32)c1
IC50 (NCI-H460; read-out: IC50): 0.52 µM
IC50 (NCI-H460; read-out: pIC50 (converted)): 0.525 µM
IC50 (NCI-H1975): 2.79 µM
IC50 (MDA-MB-231): 83.8 µM
IC50 (HT-29): 1.68 µM
IC50 [1]: 4.84 µM

Clc1ccccc1Cn1cc(/C=N/Nc2nc(N3CCOCC3)c3sccc3n2)c2ccccc21
IC50 (NCI-H460; read-out: IC50): 3.98 µM
IC50 (NCI-H460; read-out: pIC50 (converted)): 3.98 µM
IC50 (MDA-MB-231): > 100 µM
IC50 (HT-29): > 100 µM

Clc1cccc(Cn2c(/C=N/Nc3nc(N4CCOCC4)c4sccc4n3)nc3ccccc32)c1
IC50 (NCI-H460; read-out: IC50): 4.56 µM
IC50 (NCI-H460; read-out: pIC50 (converted)): 4.57 µM
IC50 (MDA-MB-231): 37.7 µM
IC50 (HT-29): 1.01 µM

CC(C)(O)c1cc2nc(N/N=C/c3cn(Cc4ccc(F)cc4)c4ccccc34)nc(N3CCOCC3)c2s1
IC50 (NCI-H460; read-out: IC50): 1.1 µM
IC50 (NCI-H460; read-out: pIC50 (converted)): 1.1 µM
IC50 (MDA-MB-231): 1.53 µM
IC50 (HT-29): 1.01 µM

CC(C)(O)c1cc2nc(N/N=C/c3cn(Cc4ccc(Cl)cc4)c4ccccc34)nc(N3CCOCC3)c2s1
IC50 (NCI-H460; read-out: IC50): 0.55 µM
IC50 (NCI-H460; read-out: pIC50 (converted)): 0.55 µM
IC50 (NCI-H1975): 33.8 µM
IC50 (MDA-MB-231): 5.14 µM
IC50 (HT-29): 0.87 µM
IC50 [1]: 7.43 µM

N#Cc1cccc(Cn2cc(/C=N/Nc3nc(N4CCOCC4)c4sccc4n3)c3ccccc32)c1
IC50 (NCI-H460; read-out: IC50): 0.34 µM
IC50 (NCI-H460; read-out: pIC50 (converted)): 0.347 µM
IC50 (MDA-MB-231): 2 µM
IC50 (HT-29): 4.86 µM
IC50 [1]: 9.68 µM

CC(C)(C)c1ccc(Cn2c(/C=N/Nc3nc(N4CCOCC4)c4sccc4n3)nc3ccccc32)cc1
IC50 (NCI-H460; read-out: IC50): 3.62 µM
IC50 (NCI-H460; read-out: pIC50 (converted)): 3.63 µM
IC50 (MDA-MB-231): 8.17 µM
IC50 (HT-29): 4.18 µM

Clc1ccc(Cn2cc(/C=N/Nc3nc(N4CCOCC4)c4sccc4n3)c3ccccc32)c(Cl)c1
IC50 (NCI-H460; read-out: IC50): 5.77 µM
IC50 (NCI-H460; read-out: pIC50 (converted)): 5.75 µM
IC50 (MDA-MB-231): > 100 µM
IC50 (HT-29): 46.5 µM

CC(C)(O)c1cc2nc(N/N=C/c3cn(Cc4c(Cl)cccc4Cl)c4ccccc34)nc(N3CCOCC3)c2s1
IC50 (NCI-H460; read-out: IC50): 4.03 µM
IC50 (NCI-H460; read-out: pIC50 (converted)): 4.07 µM
IC50 (MDA-MB-231): 62.1 µM
IC50 (HT-29): 3.36 µM

CC(C)(O)c1cc2nc(N/N=C/c3cn(Cc4ccc(Cl)cc4Cl)c4ccccc34)nc(N3CCOCC3)c2s1
IC50 (NCI-H460; read-out: IC50): 8.9 µM
IC50 (NCI-H460; read-out: pIC50 (converted)): 8.91 µM
IC50 (MDA-MB-231): > 100 µM
IC50 (HT-29): 5.38 µM

CC(C)(C)c1ccc(Cn2cc(/C=N/Nc3nc(N4CCOCC4)c4sccc4n3)c3ccccc32)cc1
IC50 (NCI-H460; read-out: IC50): 0.38 µM
IC50 (NCI-H460; read-out: pIC50 (converted)): 0.38 µM
IC50 (NCI-H1975): 8 µM
IC50 (MDA-MB-231): 1.43 µM
IC50 (HT-29): 1.69 µM
IC50 [1]: 11.2 µM

Clc1cccc(Cl)c1Cn1cc(/C=N/Nc2nc(N3CCOCC3)c3sccc3n2)c2ccccc21
IC50 (NCI-H460; read-out: IC50): 10.4 µM
IC50 (NCI-H460; read-out: pIC50 (converted)): 10.5 µM
IC50 (MDA-MB-231): 20.5 µM
IC50 (HT-29): 35.4 µM

Clc1ccccc1Cn1c(/C=N/Nc2nc(N3CCOCC3)c3sccc3n2)nc2ccccc21
IC50 (NCI-H460; read-out: IC50): 79.4 µM
IC50 (NCI-H460; read-out: pIC50 (converted)): 79.4 µM
IC50 (MDA-MB-231): > 100 µM
IC50 (HT-29): 0.4 µM

CC(C)(O)c1cc2nc(NN)nc(N3CCOCC3)c2s1
IC50 (NCI-H460; read-out: IC50): 29.7 µM
IC50 (MDA-MB-231): > 100 µM
IC50 (HT-29): 56.2 µM

— ChEMBL document CHEMBL2086281, “Design, synthesis and 3D-QSAR analysis of novel 2-hydrazinyl-4-morpholinothieno[3,2-d]pyrimidine derivatives as potential antitumor agents” (Eur J Med Chem, 2012)
